Source: PubChem BioAssay (several laboratories)
NR2E3 ag-1: NR2E3 agonists in two-hybrid cells, primary screen, cell-based, luminescence, CHO-S, Gal4-NCOR/VP16-NR2E3; 0.35% of 360,000 active; inhibition of corepressor binding, % at 3.98 µM; AID 602229, 2012; Photoreceptor-specific nuclear receptor (Homo sapiens), Q9Y5X4; luciferase;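 active = inhibition above the mean of all tested compounds plus 3 SD, cut at about 70% in these data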;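 note: 0% = DMSO with NR2E3 transfected cells and 100% = cells lacking NR2E3 construct; higher means lower luciferase signal from less NR2E3 corepressor binding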
Target sequence (Q9Y5X4 whole entry, looked up, the tested form may be a part): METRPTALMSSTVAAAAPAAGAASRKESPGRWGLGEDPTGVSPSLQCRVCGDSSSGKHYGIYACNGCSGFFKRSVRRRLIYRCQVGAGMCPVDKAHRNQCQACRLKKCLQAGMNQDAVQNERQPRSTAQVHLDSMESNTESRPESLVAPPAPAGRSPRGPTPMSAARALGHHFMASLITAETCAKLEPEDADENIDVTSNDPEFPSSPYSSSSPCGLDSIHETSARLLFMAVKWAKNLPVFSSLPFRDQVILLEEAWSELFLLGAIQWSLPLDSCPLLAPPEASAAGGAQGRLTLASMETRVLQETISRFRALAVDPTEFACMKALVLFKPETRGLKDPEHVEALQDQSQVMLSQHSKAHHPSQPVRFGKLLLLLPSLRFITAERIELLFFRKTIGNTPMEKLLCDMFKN
NR2E3 ag-2: inhibitors of NR2E3-RetCOR corepressor binding, primary screen, NR2E3 agonist project, biochemical, TR-FRET, GST-NR2E3, biotin-RetCOR. 0.12% of 320,000 active. Photoreceptor-specific nuclear receptor (Homo sapiens), Q9Y5X4. inhibition of corepressor binding, % at 4.78 µM. 1536-well. AID 2300, 2010;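 active = percent inhibition above the cutoff of mean plus 3 SD of all tested compounds, set per screening campaign, cut at about 20% in these data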;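 note: 0% = DMSO wells and 100% = biotin wells as full block of FRET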
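Material: NR2E3–RetCOR corepressor complex | Quantity: 1.35 nM GST-tagged NR2E3 final | Schedule: 5 h at 4 °C | Replication: Singlicate compound wells | Reagent: RetCOR corepressor, biotinylated, 7 nM | Controls: Biotin wells as high control, 0.6% DMSO wells as low control | Signal: TR-FRET, Eu(K)-anti-GST donor, streptavidin-D2 acceptor, ex 340, em 617/671 nm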
PG9 binder: binders of HIV-1 gp120 antibody PG9, primary screen, biochemical, TR-FRET; TR-FRET gp120-PG9 antibody binding; inhibition, % at 6.7 µM; 0.43% of 360,000 active; in the data active = inhibition above about 8.5%
Rev-erbA mod: modulators of Rev-erb alpha DNA binding, primary screen, biochemical, FITC-DNA, fluorescence polarization, uHTS. Rev-erbα–FITC-DNA binding, 90 min. activity, % at 10 µM. Nuclear receptor subfamily 1 group D member 1 (Homo sapiens), P20393. 0.79% of 370,000 active. AID 1259318, 2017;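 active = activity above about 14%, limit read from the data; passing the limit was not always enough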;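 note: 0% = DMSO wells with 35 nM protein and 100% = DMSO wells with 750 nM protein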
NR1D1 mod conf: modulators of Rev-erb alpha DNA binding, confirmation, biochemical, FITC-DNA, fluorescence polarization, single point | shares compounds with Rev-erbA mod | activation, % at 25 µM | 61% of 3,000 active | 90 min;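 active = activation at or above a set limit, or at least 3 SD above the negative control mean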;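 note: 0% = 35 nM protein with DMSO and 100% = 750 nM protein high control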
RORg counter: modulation of RORgamma DNA binding, dose response, counter-screen for Rev-erb alpha modulator project, biochemical, fluorescence polarization, FITC-DNA. shares compounds with Rev-erbA mod. purified RORgamma protein-FITC-DNA binding. IC50, µM. 8% of 910 active. AID 1259320, 2017;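 active = Compounds whose fitted half-maximal concentration for disrupting protein-DNA binding is below 10 micromolar; the record names Rev-erb in its text, so the target is in doubt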
Active calls of the source: *; i = inactive; x = no result shown. An excerpt weighted towards active compounds, which were near 1.4% of everything screened.

SMILES	NR2E3 ag-1	NR2E3 ag-2	PG9 binder	Rev-erbA mod	NR1D1 mod conf	others
CCCCNc1c(-c2ccc(SC3CCCCC3)c(OC)c2)nc2ccc(Cl)cn12	-17	2	-2	20*	9
CCOC(=O)c1sc2ccc(S(=O)(=O)N3CC(C)CC(C)C3)cc2c1N (stereo unspecified)	6	0	-1	28*	18*
CCC(C)(C)C1CCc2c(sc(NC(=O)c3cccs3)c2C(N)=O)C1 (stereo unspecified)	2	-6	-1	29*	16
Cc1c(Cl)ccc2c(C(=O)O)cc(-c3ccccc3)nc12	-5	3	4	-2	x
O=C(Nc1ccc(Oc2ccccc2)nc1)[C@H]1O[C@@H](n2ccc(=O)[nH]c2=O)[C@H](O)[C@@H]1O	-9	x	1	20*	-1
O=C(NCCOc1ccccc1)c1ccccc1Cl	-119	0	0	-7	x
CN1Cc2nnn(Cc3ccccc3)c2-c2cc(F)ccc2S1(=O)=O	x	x	x	-1	x
COC(=O)c1c(S(N)(=O)=O)c2ccccc2n1C	-13	1	2	-4	x
CCOC(=O)c1sc(NC(=O)c2ccc(S(=O)(=O)N3CCCCCC3)cc2)nc1-c1ccccc1	-4	0	-2	29*	5
Nc1cccc(N2C(=O)c3cccc4c(N)ccc(c34)C2=O)c1	-25	-6	-15	80*	64*	RORg counter=>40
O=C(Cn1c(=O)c(=O)n(Cc2ccccc2)c2ccc(Cl)cc21)Nc1ccc(F)cc1F	1	1	-2	29*	12
Cc1cccc(NC(=S)NNc2ncc(C(F)(F)F)cc2Cl)c1	-16	1	-5	6	x
CCC(=O)Nc1sc(C(=O)Nc2ccccc2OC)c(C)c1C(=O)OC	-1	2	1	42*	18
COc1cccc(CNC(=O)CN2CCCc3ccccc32)c1OC	x	x	x	-8	x
O=C(Nc1c(C(=O)Nc2cccc(F)c2)oc2ccccc12)c1ccc2c(c1)OCO2	-14	3	0	51*	17
CCOC(=O)c1c(-c2ccccc2)csc1NC(=O)/C(C#N)=C\c1ccc(O)c(OC)c1	-46	x	-2	42*	12*
COC(=O)[C@]12C[C@H](CC(=O)N3CCN(C(=O)c4ccco4)CC3)C(=O)N(CCc3ccc(OC)c(OC)c3)C1=C[C@H](COCc1ccccc1)O[C@@H]2C	x	x	x	2	x
Cc1cccc(Oc2nc(-c3ccccn3)nc3ccccc23)c1	-37	1	-2	4	x
O=C1C(NC(=O)C(F)(F)Br)CCCCN1Cc1cccc(C(F)(F)F)c1 (stereo unspecified)	x	x	x	1	x
CCN1C(=O)CSC1=NC1C2CC3CC(C2)CC1C3 (stereo unspecified)	-40	2	-1	42*	48*	RORg counter=>40
O=C1CSC(c2ccccc2)N1Nc1nc(N2CCOCC2)nc(N2CCOCC2)n1 (stereo unspecified)	4	1	-2	22*	5
C1CCN2C[C@@H]3C[C@H](CN4CCCC[C@@H]34)[C@H]2C1	x	x	x	-3	x
C/C(C=NNC(=O)c1cc(-c2ccc(Cl)cc2)n[nH]1)=C\c1ccccc1	x	x	x	2	x
COc1ccc(-c2ccc(=O)n(CC(=O)Nc3ccc4c(c3)OCCO4)n2)cc1	1	-2	1	18*	11
O=c1[nH]c2ccccc2nc1/C=C(\O)c1cccs1	-140	0	-7	43*	22*
SMILES	NR2E3 ag-1	NR2E3 ag-2	PG9 binder	Rev-erbA mod	NR1D1 mod conf	others
COc1ccc(-c2ccc(C(=O)NCc3ccc(F)c(F)c3)c3occc23)c(C)c1	-8	x	0	-3	x
COc1cccc(-c2nc(CS(=O)(=O)CC(=O)Nc3cccc(C)c3C)c(C)o2)c1	25	4	1	19*	9
CSc1cc(CS(=O)(=O)c2ccccc2)nc(-c2ccccc2)n1	7	0	-1	20*	28*
CC(=O)c1ccc(NC(=O)c2ccc(S(=O)(=O)N3CCCC3)cc2)cc1	-3	1	-3	4	x
C[C@@H]1CC2C3CCC4=CC(=O)C=C[C@]4(C)[C@@]3(F)[C@@H](O)C[C@]2(C)[C@H]1C(=O)CO (stereo partly specified)	x	x	x	1	x
O=C(NCc1cccnc1)/C(=C/c1ccc(-c2cccc(Cl)c2)o1)S(=O)(=O)c1ccccc1	22	1	-1	4	x
COc1cccc(CNC(=O)c2cc3c(C)nc4ccccc4c3o2)c1	33	2	1	-8	x
Cc1nn(C)c(C)c1NC(=O)CSc1nc(-c2ccccc2F)nc2c1cnn2-c1ccccc1	-22	x	-1	42*	63*	RORg counter=>40
CCOC(=O)N1CCC(NC(=O)c2ccc3c(c2)N(Cc2ccc(F)cc2)CCS3)CC1	-49	-1	2	5	x
COc1ccc(Oc2c(Cl)cnn(CC(=O)C(c3ccccc3)c3ccccc3)c2=O)cc1	x	x	x	78*	57*	RORg counter=i
COc1ccc(-c2ccc(-c3noc(-c4ccccc4)n3)c(OC)n2)cc1	-23	0	-2	22*	18*
COc1ccc(-c2nnn3c2nc(NCc2ccccc2)c2ccccc23)cc1	-6	2	-2	23*	17*
COC(=O)[C@]12C[C@H](CC(=O)NCCc3ccccc3OC)C(=O)N(CCc3ccc(OC)c(OC)c3)C1=C[C@H](C(C)(C)C)O[C@@H]2C	x	x	x	4	x
Cc1cc(NC(=O)c2ccc(Cl)cc2)c(C)cc1O	-22	0	-2	-8	x
CCN(CC)C(=O)CC[C@@H]1CC[C@]2(CCCN(C(=O)C3CCCCC3)C2)O1	x	x	x	6	x
O=C(Nc1ccnc(-c2cccnc2)n1)c1ccc(Cl)cc1	-14	-33	-1	45*	41*	RORg counter=>40
COc1ccc(CNC(=O)C(C#N)c2nc3ccccc3nc2N2CCCC2)cc1 (stereo unspecified)	20	0	0	42*	23*
CCCCN1C(=O)/C(=C/C=C2\SCCN2C)SC1=S	-120	x	-2	126*	47*	RORg counter=>40
CCCCCN1CCCCC(NC(=O)c2cccc(F)c2)C1=O (stereo unspecified)	x	x	x	1	x
CCOC(=O)[C@]12CCCCC/C=C\1N(CCc1ccc(Cl)cc1)C(=O)[C@H]2CC(=O)NCc1ccc(C)o1	x	x	x	4	x
CCOC(=O)c1cc(-c2ccc(F)cc2)nc2c1c(=O)[nH]c(=O)n2Cc1ccccc1	10	2	0	-9	x
COc1ccc(C2=NN(C(=O)CSc3ncccn3)C(c3ccc(C)cc3)C2)cc1 (stereo unspecified)	12	-2	-3	1	x
CCOC(=O)Cn1c(=NC(=O)c2cccs2)sc2cc(C(=O)OC)ccc21	-35	-4	1	85*	75*	RORg counter=>40
CC(=O)c1cccc(NC(=O)Cn2nc(-c3ccc(Cl)cc3)ccc2=O)c1	-16	2	0	23*	12
